Measured values published in ChEMBL document CHEMBL2203235, “Optimization of a natural product-based class of γ-secretase modulators” (J Med Chem, 2012).

How the values were obtained:
[1] = Modulation of gamma secretase in CHO-2B7 cells assessed as reduction in amyloid beta 40 level after 5 hrs by MSD ELISA; assay type: cell-based; details: Cricetulus griseus, CHO-2B7, 5 h
[2] = Metabolic stability in human liver microsomes assessed as compound remaining at 1 uM at 60 mins by LC/MS/MS analysis in absence of NADPH; assay type: ADME, Microsome; details: liver microsomes, read-out: Stability
Summary of the method: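 Human liver microsomes were run without NADPH as a qualitative read of susceptibility to enzymatic hydrolysis. The read-out was percent parent remaining at 60 min.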

[3] = Metabolic stability in human liver microsomes assessed as compound remaining at 1 uM at 60 mins by LC/MS/MS analysis in presence of NADPH; assay type: ADME, Microsome; details: read-out: Stability
[4] = Modulation of gamma secretase in CHO-2B7 cells assessed as reduction in amyloid beta 42 level after 5 hrs by MSD ELISA; assay type: cell-based; details: Cricetulus griseus, CHO-2B7, 5 h
[5] = Modulation of gamma-secretase assessed as reduction in amyloid beta 42 level by cell based assay
[6] = Modulation of gamma-secretase assessed as increase in amyloid beta 38 level at 800 nM by cell based assay relative to control
[7] = Modulation of gamma-secretase assessed as reduction in amyloid beta 40 level by cell based assay
CHO-2B7 [8] = assay: Modulation of gamma secretase in CHO-2B7 cells assessed as reduction in amyloid beta 40 level at 4 mM after 5 hrs by MSD ELISA; assay type: cell-based; design: scale not given: the % may be the effect or the level left; details: Cricetulus griseus
Liver microsomes = assay: Metabolic stability in human liver microsomes at 1 uM after 60 mins by LC/MS/MS analysis; details: 1 h
CHO-2B7 [9] = assay: Modulation of gamma secretase in CHO-2B7 cells assessed as reduction in amyloid beta 40 level at 20 uM after 5 hrs by MSD ELISA; assay type: cell-based; design: scale not given: the % may be the effect or the level left; details: Cricetulus griseus

IC50 [5] [nM]	SMILES	remaining at 1 h, 1 µM [2] [%]	remaining at 1 h, 1 µM [3] [%]	IC50 [4] [nM]	other results
	CC(=O)O[C@@H]([C@H]1C[C@@H](C)[C@H]2[C@H](O1)[C@H](O)[C@@]1(C)[C@@H]3CC[C@H]4C(C)(C)[C@@H](O[C@H]5CNCCO5)CC[C@@]45C[C@@]35CC[C@]21C)C(C)(C)O	7	3	70	IC50 [1]: 2200 nM
260	CC(C)C[C@H](C(=O)O)c1cc(-c2ccc(C(F)(F)F)cc2)cc(-c2ccc(C(F)(F)F)cc2)c1				Activity [6]: 240%; IC50 [7]: 9100 nM
100	CC(C)CC[C@H](c1ccc(Cl)cc1)N1CC[C@@H](CC(=O)O)C[C@H]1c1ccc(C(F)(F)F)cc1				Activity [6]: 280%; IC50 [7]: 8400 nM
	C[C@@H]1C[C@H]([C@H](O)C(C)(C)O)O[C@H]2[C@H]1[C@@]1(C)CC[C@@]34C[C@@]35CC[C@H](O[C@H]3CNCCO3)C(C)(C)[C@@H]5CC[C@H]4[C@]1(C)[C@H]2O	112	40	1600	
	CC(=O)O[C@@H]([C@H]1C[C@@H](C)[C@H]2[C@H](O1)[C@H](O)[C@@]1(C)[C@@H]3CC[C@H]4C(C)(C)[C@@H](O[C@H]5CN([C@H]6CCNC6=O)CCO5)CC[C@@]45C[C@@]35CC[C@]21C)C(C)(C)O	3	63	170	
62	COc1cc(/C=C2\CCCN([C@@H](C)c3ccc(F)cc3)C2=O)ccc1-n1cnc(C)c1				Activity [6]: 280%; IC50 [7]: 280 nM
	CCO[C@@H]([C@H]1C[C@@H](C)[C@H]2[C@H](O1)[C@H](O)[C@@]1(C)[C@@H]3CC[C@H]4C(C)(C)[C@@H](O[C@H]5CN(CC(=O)N6CCC6)CCO5)CC[C@@]45C[C@@]35CC[C@]21C)C(C)(C)O			250	Activity (CHO-2B7 [8]): 39%; Stability (Liver microsomes): Stable
	CCO[C@@H]([C@H]1C[C@@H](C)[C@H]2[C@H](O1)[C@H](O)[C@@]1(C)[C@@H]3CC[C@H]4C(C)(C)[C@@H](O[C@H]5CN(CC(F)F)CCO5)CC[C@@]45C[C@@]35CC[C@]21C)C(C)(C)O			540	Activity (CHO-2B7 [8]): 37%; Stability (Liver microsomes): Stable
	C[C@@H]1C[C@H]([C@H](O)C(C)(C)O)O[C@H]2[C@H]1[C@@]1(C)CC[C@@]34C[C@@]35CC[C@H](O[C@H]3CN(C6COC6)CCO3)C(C)(C)[C@@H]5CC[C@H]4[C@]1(C)[C@H]2O	107	81	≥ 20000	
	CCO[C@@H]([C@H]1C[C@@H](C)[C@H]2[C@H](O1)[C@H](O)[C@@]1(C)[C@@H]3CC[C@H]4C(C)(C)[C@@H](O[C@H]5CN(CC(=O)N(C)C)CCO5)CC[C@@]45C[C@@]35CC[C@]21C)C(C)(C)O			270	Activity (CHO-2B7 [8]): 38%; Stability (Liver microsomes): Stable
	CC(=O)O[C@@H]([C@H]1C[C@@H](C)[C@H]2[C@H](O1)[C@H](O)[C@@]1(C)[C@@H]3CC[C@H]4C(C)(C)[C@@H](O[C@H]5CN(C6COC6)CCO5)CC[C@@]45C[C@@]35CC[C@]21C)C(C)(C)O	1	1	170	Activity (CHO-2B7 [9]): 35%

SMILES	IC50 [5] [nM]	remaining at 1 h, 1 µM [2] [%]	remaining at 1 h, 1 µM [3] [%]	IC50 [4] [nM]	other results
CC(=O)O[C@@H]([C@H]1C[C@@H](C)[C@H]2[C@H](O1)[C@H](O)[C@@]1(C)[C@@H]3CC[C@H]4C(C)(C)[C@@H](O[C@@H]5OC[C@@H](O)[C@H](O)[C@H]5O)CC[C@@]45C[C@@]35CC[C@]21C)C(C)(C)O	60				
CC(=O)O[C@@H]([C@H]1C[C@@H](C)[C@H]2[C@H](O1)[C@H](O)[C@@]1(C)[C@@H]3CC[C@H]4C(C)(C)[C@@H](OC(=O)NC5CNC5)CC[C@@]45C[C@@]35CC[C@]21C)C(C)(C)O	47	21		47	IC50 [1]: 15000 nM
